# SR-BI uptake up: activators of SR-BI mediated DiI-HDL uptake, primary screen, ldlA[mSR-BI] CHO cells, DiI fluorescence; 3 h; 100 = double the neutral-control signal; 320,000 tested, 0.096% active; AID 504775, 2011; activation, % at 12.5 µM;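 active means mean replicate activation of at least 60% and every replicate at or above 60%; inconclusive means mean or all-replicate condition met, but not both; inactive means mean below 60% and not all replicates reaching 60%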;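 further: 0% = median plate neutral-control signal and 100% = twice that signal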
#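 Assay system: CHO ldlA[mSR-BI] cells, LDL receptor-null, SR-BI overexpressing; medium: Ham's F12 with 0.5% BSA, HEPES 25 mM, pH 7.4; also added: DiI-HDL 10 µg/mL; timing: 3 h uptake period with compound, 37 °C; signal: DiI fluorescence, bottom read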
# SR-BI DiI inh: inhibitors of SR-BI mediated HDL lipid uptake, primary screen, ldlA[mSR-BI] cells, fluorescence, single point | ldlA[mSR-BI] CHO cells, DiI-HDL uptake fluorescence, 3 h | inhibition, % at 12.5 µM | 320,000 tested, 0.96% active;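 active means mean replicate inhibition of at least 70% and a set share of replicates each scoring 70 or more; inconclusive means meets just one of the two criteria; inactive means fails both criteria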;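 further: 0% = median of neutral control wells and 100% = median of positive control wells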
# Target sequence (Q61009 whole entry, looked up): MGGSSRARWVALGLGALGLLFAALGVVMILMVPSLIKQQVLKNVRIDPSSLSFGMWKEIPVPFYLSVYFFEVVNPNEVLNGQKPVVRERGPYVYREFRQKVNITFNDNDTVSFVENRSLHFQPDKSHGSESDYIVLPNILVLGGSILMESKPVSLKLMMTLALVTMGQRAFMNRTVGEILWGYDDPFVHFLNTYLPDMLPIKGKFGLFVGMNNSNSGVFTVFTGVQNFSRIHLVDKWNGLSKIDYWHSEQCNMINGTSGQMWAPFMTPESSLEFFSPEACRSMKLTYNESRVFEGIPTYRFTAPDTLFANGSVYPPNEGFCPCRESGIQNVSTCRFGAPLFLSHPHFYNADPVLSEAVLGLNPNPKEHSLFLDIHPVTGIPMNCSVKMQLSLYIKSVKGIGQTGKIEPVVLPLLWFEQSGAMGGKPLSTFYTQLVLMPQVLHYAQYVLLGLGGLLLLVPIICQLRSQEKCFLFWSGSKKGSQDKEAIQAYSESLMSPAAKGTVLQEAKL
# Wnt bcat act: Wnt/beta-catenin pathway activators, primary screen, cell-based, plate reader, single point; Wnt/beta-catenin reporter cell assay, activator; AID 743398, 2014; 300,000 tested, 1.2% active; activation, % at 9.35 µM; in the data active means activation above about 30%, passing the limit was not always enough; inconclusive means no clear call, values can overlap the other calls;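 further: 0% = neutral control wells and 100% = positive control wells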
# MITF act: activators of MITF-driven TRPM1 promoter reporter, primary screen, cell-based, SK-MEL-5, luciferase, single point | SK-MEL-5 TRPM1-promoter luciferase, 24 h; % of positive control, neutral wells = 0 | activation, % at 12.5 µM | 300,000 tested, 0.75% active | AID 588334, 2011;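 active means mean activation of at least 80% with every replicate also reaching 80%; inconclusive means mean reaches 80% but some replicate falls short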;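 further: 0% = neutral control wells and 100% = parthenolide positive control wells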
# HSF1 activator: HSF-1 activators, primary screen, NIH3T3-HGL cells, MG132 stress, luminescence, single point; AID 504408, 2011; 300,000 tested, 1.7% active; NIH3T3-HGL HSF-1 luciferase reporter, 8 h; 100% = twice DMSO control signal; activation, % at 9 µM;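 active means mean replicate activation of at least 50% with a set share of replicates each reaching 50%; inconclusive means only one of those two conditions met; inactive means mean below 50% and too few replicates reaching it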;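 further: 0% = median of the neutral control wells and 100% = twice that signal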
# Active calls of the source: *; ? = inconclusive; . = no result shown. The list is not random: actives were taken first. Their share in the collection is about 3.6%.
SMILES,SR-BI uptake up,SR-BI DiI inh,Wnt bcat act,MITF act,HSF1 activator
CCCc1cc(C(=O)Nc2nnc(C)s2)cs1,37,-37,29,85*,40
Cc1ccc(C2NC(=O)c3n[nH]c(C)c32)cc1 (configuration not stated),.,.,0,.,.
COc1cc(C(=O)Nc2ccc(Nc3ccccc3)cc2)cc(OC)c1OC,-79,79*,0,1,58*
O=C(CSc1nnc(-c2ccccc2)n1-c1ccc(Cl)cc1)NC1CCS(=O)(=O)C1 (configuration not stated),6,-6,-1,27,22
CCCCC1CCC(C(=O)N(CCC(C)C)c2c(N)n(CCCC)c(=O)[nH]c2=O)CC1 (configuration not stated),.,.,-17,.,.
COc1ccc(C(=O)N/N=C/c2c[nH]c3ccccc23)cc1,9,-9,5,15,14
O=C(CCl)c1ccc2c(c1)CCN2C(=O)C1CCCCC1,-18,18,0,-13,71*
Cc1cccnc1NC(=O)Nc1cccc(Cl)c1,.,.,26,91*,-27
Cc1ccc(N=Cc2sc(O)c3ccccc23)cc1,-18,18,84*,.,16
COCCNC(=O)C1(C)CCCN(Cc2ccc(Oc3ccccc3)cc2)C1 (configuration not stated),.,.,-2,.,.
COc1ccc(OCC(=O)NNC(=O)C2CCN(c3ncnc4sc(C)c(C)c34)CC2)cc1,-56,56,-2,5,.
Cc1ccc(C(C)C)c(OCc2ccc(C(=O)N/N=C/c3cccc(O)c3O)cc2)c1,-136,136*,28,-83,-58
COC(=O)c1cc(S(=O)(=O)NCC2CCN(C(=O)C(=O)c3cccs3)CC2)cs1,.,.,2,.,.
CCCCC(=O)Nc1sc2c(c1C#N)CC(C)(C)OC2,-7,7,22,91*,41
CCOC(=O)C1CCN(C(=O)Nc2cccc(Cl)c2)CC1,11,-11,-2,.,8
CC(O)(c1cccnc1)c1nc(-c2cccc(C(F)(F)F)c2)cs1 (configuration not stated),.,.,-1,.,.
O=C(Nc1ccc(F)cc1Cl)c1ccc2c(=O)n3c(nc2c1)CCCCC3,-49,49,.,55,34
CCOc1ccccc1NC(=O)CCS(=O)(=O)c1ccc2c(c1)CC(C)N2C(C)=O (configuration not stated),0,0,-1,-4,10
CC(=O)Nc1ccc(-c2cc(-c3ccccc3)nc(-c3ccccc3)n2)cc1,-45,45,.,-17,37
CCC1=[N+](CC(=O)c2ccc(C)cc2)CCn2cccc21,-27,27,6,56,51*
N/C(=N\OC(=O)c1ccccc1Cl)c1ccc(Cl)cc1,-12,12,.,45,7
COc1cc(/C=C/C(=O)c2ccc3c(c2)OCCO3)cc(Br)c1OCC(=O)N(C)C,-39,38,10,-92,243*
COc1ccc(-c2nnc(SCC(C)C)o2)cc1,-10,10,42*,57,26
O=C(/C=C/c1ccco1)Nc1ccc(N2CCCC2)cc1,-3,3,.,42,64*
O=c1cc(-c2ccccc2)oc2ccc(Cl)cc12,31,-31,47*,.,.
SMILES,SR-BI uptake up,SR-BI DiI inh,Wnt bcat act,MITF act,HSF1 activator
CCCC(C)C(=O)Nc1nc(C)c(-c2csc(Nc3cc(OC)ccc3OC)n2)s1 (configuration not stated),-93,93*,-7,10,15
O=C(NC1CCCCC1)c1cc(-c2ccc(Cl)cc2)on1,20,-20,10,67,21
O=C(/C=C/c1cccc(F)c1)Nc1nccs1,-12,12,21,58,45
O=C1CCCCCC[C@@H](O)[C@H](O)C[C@H](c2ccccc2)O1,.,.,-1,.,.
Cc1ccc(/C=N/NC(=O)c2c(-c3ccccc3)noc2C)c(O)c1,-108,108*,-4,-56,3
CCCCNC(=O)c1nc(-c2cnc(C)cn2)oc1-c1ccc(Cl)cc1,.,.,-2,.,.
COc1cc(/C=N\NC(=O)c2ccc(Cl)cc2)ccc1Oc1ccc([N+](=O)[O-])cn1,-79,79*,5,-7,5
C=CCSc1nncn1/N=C/c1ccc(OC)cc1,-41,41,27,92*,36
Cc1cccnc1Nc1nc(-c2ccc(O)cc2O)cs1,-71,71*,10,50,-16
Cc1ccc(NC(=O)c2noc3c2CCc2ccccc2-3)cc1,-1,1,42*,.,?
CCCCN(C=O)c1c(CC)nc2c(OCCOc3ccccc3)cccn12,.,.,-2,.,.
COc1cc(NC(=O)c2ccc(Cl)cc2Cl)ccc1-c1cc2ccccc2oc1=O,-84,84*,-6,-6,12
O=C(Cc1ccc(NC(=O)C2CCCN(C(=O)c3ccccc3)C2)cc1)Nc1cccc(C(=O)N2CCCC2)c1 (configuration not stated),.,.,-2,.,.
COc1ccc(CN2C(=O)C(CC(=O)NCC3CCCCC3)CC(C(=O)N3CCOCC3)=C2C)cc1 (configuration not stated),.,.,0,.,.
BrC(/C=N/Nc1nc(N2CCOCC2)nc(N2CCOCC2)n1)=C/c1ccccc1,-52,52,.,12,64*
CC1=C(C(=O)OCC(Cl)(Cl)Cl)N2C(=O)C(NC(=O)Cc3ccccc3)C2SC1 (configuration not stated),-78,78*,3,10,5
COc1ccc(NC(=O)c2cc3ccccn3n2)cc1,0,0,31*,.,22
COc1cc(C(=O)Nc2nc3ccccc3s2)ccc1OCc1c(C)noc1C,-67,67,.,10,39
Cc1cccc(NC(=O)c2cc3ccccc3c(=O)o2)n1,.,.,52*,57,43
N=c1c(C(=O)NCC2CCCO2)cc2c(=O)n3ccccc3nc2n1Cc1ccccc1 (configuration not stated),-6,6,-1,-10,1
CN(C)c1ccc(C#Cc2ccc3cc(CCO)oc(=O)c3c2)cc1,-42,42,.,128*,.
O=C1CCCC2=C1C1(CCCC1)N=C(Nc1nc3cc(-c4ccccc4)ccc3o1)N2,.,.,0,.,.
CN(C)S(=O)(=O)c1cc(NC(=O)[C@H](Cc2ccccc2)N2C(=O)c3ccccc3C2=O)ccc1Cl,-44,44,31*,-5,32
Clc1ccc(SCc2cc(-c3ccccc3)on2)cc1,14,-14,-2,5,22
CC[C@]12c3[nH]c4ccc(Cl)cc4c3CCN1C(=O)[C@@H](CC(=O)NCc1ccc(OC)c(OC)c1)C[C@@H]2C(=O)N1CCN(C(=O)C2CC2)CC1,-63,63,0,-14,.

# Screening data deposited in PubChem by Broad Institute.
